Screening results as filed in PubChem BioAssay.
CHOP inhibitor: CHOP inhibition in unfolded protein response; CHO-K1 CHOP-promoter luciferase, tunicamycin-induced, 15-18 h; inhibition, % at 10 µM; AID 2732; 220,000 compounds, 3.8% hits;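 active = compounds that reduced the stress-induced luciferase reporter signal by more than about 70% of percent inhibition, limit read from the data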;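 also: 0% = tunicamycin plus vehicle and 100% = wells without tunicamycin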
Lmaj promast: Leishmania major promastigote growth inhibition | 200,000 compounds, 9% hits | Leishmania major promastigotes, resazurin fluorescence viability | inhibition, % at 10 µM;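 also: promastigotes grown with compound for 44 hours at 28 °C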
Arbovirus anti: blocks arbovirus infection. arbovirus infection cell-based antiviral screen. 200,000 compounds, 0.37% hits. inhibition, % at 10 µM; in the data active = inhibition above about 30%
PKD1 kinase inh: inhibitors of human PKD1 kinase; AID 797; PKD1 kinase fluorescence polarization assay; inhibition, % (concentration not given with the values); Q15139; 200,000 compounds, 0.056% hits
Rad51 HR inh: Rad51 (human) homologous recombination inhibition | Q06609 | hRad51 DNA strand exchange, fluorescence dequenching | inhibition, % at 10 µM | 200,000 compounds, 0.085% hits | AID 1385;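 active = inhibition above 40% at the single screening dose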;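 also: 0% = DMSO control wells and 100% = blanks with heterologous ssDNA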
Target sequence (Q06609 whole entry, looked up): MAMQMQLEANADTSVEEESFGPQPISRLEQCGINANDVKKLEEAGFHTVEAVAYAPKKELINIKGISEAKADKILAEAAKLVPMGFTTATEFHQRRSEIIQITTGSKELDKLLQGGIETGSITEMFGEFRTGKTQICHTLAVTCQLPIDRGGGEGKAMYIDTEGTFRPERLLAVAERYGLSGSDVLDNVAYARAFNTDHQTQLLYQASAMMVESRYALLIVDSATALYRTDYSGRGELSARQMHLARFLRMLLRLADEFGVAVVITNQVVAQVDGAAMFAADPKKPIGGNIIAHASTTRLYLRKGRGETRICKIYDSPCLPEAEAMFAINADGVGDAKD
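Test system: preformed human Rad51 ssDNA filaments; also added: Donor/quencher-labelled 47-bp dsDNA substrate; doses: 10 µM final, single point; times: 37 °C 15-min filament assembly, 30-min compound preincubation, 15-min exchange; detection: FRET fluorescence dequenching, excitation 485 nm, emission 520 nm; read-out basis: Fluorescence-based percent inhibition, control- and blank-normalised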
Wee1 degr inh: blocks degradation of human Wee1 kinase. P30291. HeLa Luc-Wee1K328M stability, luciferase luminescence; 100% = proteasome inhibitor MG132 effect. reporter increase, % at 5 µM. 220,000 compounds, 1.2% hits;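 active = activation above the mean of all tested compounds plus 3 SD, set per screening run, cut at about 8.8% in these data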;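 also: cells exposed to compound for 20 h before luminescence read; 0% = DMSO alone and 100% = MG132 at 30 µM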
Numbers without * were called inactive; / = no result shown. Shown are actives, neighbours in structure and some others; about 12% of the full set was active somewhere. Rule as the data show it, unless noted: active = inhibition above about 50%; inactive = the rest.

SMILES	CHOP inhibitor	Lmaj promast	Arbovirus anti	PKD1 kinase inh	Rad51 HR inh	Wee1 degr inh
COc1ccc(/C=C/C(=O)NC(=S)NNC(=O)c2ccco2)cc1	16	99*	-16	1	-3	0
COc1ccc(CN=C2NC(=O)CC(C(=O)Nc3ccccc3C)S2)cc1 (stereo unspecified)	8	-3	1	-2	1	7
Cc1ccc(F)cc1NC(=O)N1c2ccccc2NC(=O)CC1C (stereo unspecified)	-2	/	/	/	5	2
CCOC(=O)N1CCN(CC(O)COC2CC(C)CCC2C(C)C)CC1 (stereo unspecified)	32	95*	-6	-3	15	0
Cc1ccc(OCCCCN2CCC(C)CC2)c(Br)c1	15	100*	-11	-12	6	-2
COc1cc2c(cc1NC(=O)Nc1cccc(C)c1)oc1ccccc12	90*	-2	2	3	-1	3
O=C(COC(=O)C1CC2C=CC1C2)Nc1cccc(S(=O)(=O)N2CCCCCC2)c1 (stereo unspecified)	3	4	4	-15	/	1
Clc1ccc(-n2nnnc2-c2cnc3ccc(Cl)cc3c2-c2ccccc2)cc1	20	/	/	/	-24	8
CN1/C(=C\C(=O)c2cccc(S(=O)(=O)N3CCCCC3)c2)C(C)(C)c2ccccc21	28	99*	10	-9	4	-2
O=C(Nc1ccc(NC(=O)c2cc3ccccc3o2)cc1)c1ccc2c(c1)OCCO2	72*	-6	-11	-10	1	-1
CC(=O)N1CCN(c2ccccc2NC(=O)COc2cc(C)ccc2C(C)C)CC1	22	30	-18	-8	11	3
CCCN1C(=O)/C(=C\c2nc3ccccc3c(=O)[nH]2)c2ccccc21	-58	100*	12	0	-17	-1
O=C(OCc1ccccc1Cl)c1ccccc1C(=O)c1ccccc1	31	19	3	3	-5	0
CC(OC(=O)CCc1c[nH]c2ccccc12)C(=O)c1ccccc1 (stereo unspecified)	28	-6	-2	4	7	0
O=C(CCn1nnc2ccccc21)N/N=C\Cc1ccccc1	2	-1	2	4	19	3
O=C(O)CCCNC(=O)Cc1ccccc1	-3	/	/	/	-10	2
CC(C)(C)C(O)CN1CCCC1 (stereo unspecified)	0	0	8	4	2	-2
C=CCNC(=O)/C(C#N)=C/c1ccccc1Cl	-28	24	3	-2	30	-1
O=C1CCC(=O)N1c1ccc(NCCc2cccc(F)c2)c([N+](=O)[O-])c1	8	-6	2	-1	1	0
O=C(Cn1c(=O)oc2cc(S(=O)(=O)N3CCCCC3)ccc21)N1CCc2ccccc21	68	6	-20	-15	/	-1
Oc1ccc(CN2CCc3ccccc3C2)c2cccnc12	56	100*	-29	2	-9	-2
c1ccc(-c2n[nH]c(-c3ccccc3)c2-c2nc3ccccc3[nH]2)cc1	-6	92*	5	-7	2	-3
Cc1ccc(N2CC(C(=O)N/N=C/c3cccc([N+](=O)[O-])c3)CC2=O)cc1 (stereo unspecified)	47	0	-5	-15	/	3
CN1CCN(CCCNC(=O)c2ccc(/C=C3\Sc4ccccc4N(Cc4ccccc4F)C3=O)cc2)CC1	-32	100*	-31	1	2	5
O=C(c1ccc2c(c1)OCO2)N1CCN(c2ccc(C(F)(F)F)cn2)CC1	22	76*	2	-7	6	-1
SMILES	CHOP inhibitor	Lmaj promast	Arbovirus anti	PKD1 kinase inh	Rad51 HR inh	Wee1 degr inh
O=C(Cn1cncn1)NCc1cc(F)ccc1F	22	-1	6	-3	/	-2
CCN(CC)S(=O)(=O)c1cccc(NC2=NCC(C)S2)c1 (stereo unspecified)	-2	7	8	-2	3	-1
CN(C)c1ccc(N/C=C/C(=O)c2ccccc2)cc1	81*	100*	-25	-15	-10	-2
O=C(CSc1nnc(-c2ccc(F)cc2)o1)Nc1ccc(S(=O)(=O)N2CCCC2)cc1	4	-3	-3	-10	8	3
CCOC(=O)c1c(C)n(C(=O)c2ccco2)c(=O)n1C(=O)c1ccco1	85*	-4	4	8	2	1
COc1ccc(C2CC(c3cccs3)=NN2C(=O)CSc2nc3c(cnn3-c3ccccc3)c(=O)[nH]2)cc1 (stereo unspecified)	76*	85*	-2	2	-2	-1
COc1cccc(-c2nc3ccccc3s2)c1O	11	-7	-2	0	-2	8
Cc1cc(C)c(C)c(OCCCn2ccnc2)c1	43	82*	8	-9	-7	1
O=C(NCCCN1CCOCC1)C(=O)NCc1ccc(Cl)cc1	-3	-3	2	-8	14	0
CC(=O)c1sc(NC(=O)CCCOc2ccc(Cl)cc2)nc1C	16	-6	-11	4	-3	1
